# System: U2OS
# Assay: Multiplex assay against U2OS
# Format: toxicity, cell-based
# Settings: human
# Procedure, shortened: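 Imaging took place on a CQ1 microscope at 37°C and 5% CO2 once compound had been added to live cells stained at seeding with Hoechst33342, BioTracker Green Microtubule Cytoskeleton Dye, MitoTracker Red and Annexin V Alexa Fluor 680. CellPathfinder machine-learning gating classed cells as Hoechst high-intensity objects or normal cells, classed normal cells as having healthy, pyknosed or fragmented nuclei, and classed pyknosed cells as mitotic or apoptotic. Tubulin, mitochondrial-mass and membrane-permeability phenotypes are per cents of the healthy-nucleus cells.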
# [1] = 12 h, 1 µM, compound concentration 1 uM, replicate 1
# [2] = 12 h, 1 µM, compound concentration 1 uM, replicate 2
# [3] = 12 h, 10 µM, compound concentration 10 uM, replicate 1
# [4] = 12 h, 10 µM, compound concentration 10 uM, replicate 2
# [5] = 24 h, 1 µM, compound concentration 1 uM, replicate 1
# [6] = 24 h, 1 µM, compound concentration 1 uM, replicate 2
# [7] = 24 h, 10 µM, compound concentration 10 uM, replicate 1
# [8] = 24 h, 10 µM, compound concentration 10 uM, replicate 2
# [9] = 48 h, 1 µM, compound concentration 1 uM, replicate 1
# [10] = 48 h, 1 µM, compound concentration 1 uM, replicate 2
# [11] = 48 h, 10 µM, compound concentration 10 uM, replicate 1
# [12] = 48 h, 10 µM, compound concentration 10 uM, replicate 2
compound,measurement,setting,value
O=C(O)Cc1ccccc1Nc1c(Cl)cccc1Cl [DICLOFENAC],Population Apoptotic (%),[1],90%
same,Population Fragmented Nuclei (%),[1],15%
same,Population Healthy Nuclei (%),[1],78%
same,Population Hoechst High Intensity Objects (%),[1],5%
same,Population Membrane Permeable-Phenotype (%),[1],4%
same,Population Mitochondria Different-Phenotype (%),[1],4%
same,Population Mitotic Cells (%),[1],10%
same,Population Normal (%),[1],94%
same,Population Pyknosed Nuclei (%),[1],6%
same,Population Tubulin-Different-Phenotype (%),[1],4%
same,Total Cell Count,[1],164
same,Population Apoptotic (%),[2],84%
same,Population Fragmented Nuclei (%),[2],13%
same,Population Healthy Nuclei (%),[2],76%
same,Population Hoechst High Intensity Objects (%),[2],0%
same,Population Membrane Permeable-Phenotype (%),[2],5%
same,Population Mitochondria Different-Phenotype (%),[2],2%
same,Population Mitotic Cells (%),[2],15%
same,Population Normal (%),[2],99%
same,Population Pyknosed Nuclei (%),[2],10%
same,Population Tubulin-Different-Phenotype (%),[2],2%
same,Population Apoptotic (%),[3],75%
same,Population Fragmented Nuclei (%),[3],20%
same,Population Healthy Nuclei (%),[3],68%
same,Population Hoechst High Intensity Objects (%),[3],2%
same,Population Membrane Permeable-Phenotype (%),[3],8%
same,Population Mitochondria Different-Phenotype (%),[3],4%
same,Population Mitotic Cells (%),[3],25%
same,Population Normal (%),[3],97%
same,Population Pyknosed Nuclei (%),[3],11%
same,Population Tubulin-Different-Phenotype (%),[3],4%
same,Total Cell Count,[3],258
same,Population Apoptotic (%),[4],72%
same,Population Fragmented Nuclei (%),[4],14%
same,Population Healthy Nuclei (%),[4],76%
same,Population Hoechst High Intensity Objects (%),[4],3%
same,Population Mitochondria Different-Phenotype (%),[4],3%
same,Population Mitotic Cells (%),[4],27%
same,Population Normal (%),[4],96%
same,Population Pyknosed Nuclei (%),[4],9%
same,Population Tubulin-Different-Phenotype (%),[4],8%
same,Population Apoptotic (%),[5],92%
same,Population Fragmented Nuclei (%),[5],15%
same,Population Healthy Nuclei (%),[5],76%
same,Population Hoechst High Intensity Objects (%),[5],4%
same,Population Membrane Permeable-Phenotype (%),[5],2%
same,Population Mitochondria Different-Phenotype (%),[5],2%
same,Population Mitotic Cells (%),[5],7%
same,Population Normal (%),[5],95%
same,Population Pyknosed Nuclei (%),[5],7%
same,Population Tubulin-Different-Phenotype (%),[5],2%
same,Total Cell Count,[5],191
same,Population Apoptotic (%),[6],87%
same,Population Fragmented Nuclei (%),[6],19%
same,Population Healthy Nuclei (%),[6],70%
same,Population Hoechst High Intensity Objects (%),[6],3%
same,Population Membrane Permeable-Phenotype (%),[6],5%
same,Population Mitotic Cells (%),[6],12%
same,Population Normal (%),[6],96%
same,Population Pyknosed Nuclei (%),[6],10%
same,Total Cell Count,[6],165
same,Population Apoptotic (%),[7],72%
same,Population Fragmented Nuclei (%),[7],17%
same,Population Healthy Nuclei (%),[7],72%
same,Population Hoechst High Intensity Objects (%),[7],0%
same,Population Membrane Permeable-Phenotype (%),[7],3%
same,Population Mitochondria Different-Phenotype (%),[7],1%
same,Population Mitotic Cells (%),[7],27%
same,Population Normal (%),[7],99%
same,Population Pyknosed Nuclei (%),[7],10%
same,Population Tubulin-Different-Phenotype (%),[7],2%
same,Total Cell Count,[7],311
same,Population Apoptotic (%),[8],81%
same,Population Fragmented Nuclei (%),[8],15%
same,Population Healthy Nuclei (%),[8],77%
same,Population Hoechst High Intensity Objects (%),[8],1%
same,Population Membrane Permeable-Phenotype (%),[8],5%
same,Population Mitochondria Different-Phenotype (%),[8],2%
same,Population Mitotic Cells (%),[8],18%
same,Population Normal (%),[8],98%
same,Population Pyknosed Nuclei (%),[8],7%
same,Population Tubulin-Different-Phenotype (%),[8],4%
same,Total Cell Count,[8],153
same,Population Apoptotic (%),[9],100%
same,Population Fragmented Nuclei (%),[9],17%
same,Population Healthy Nuclei (%),[9],71%
same,Population Hoechst High Intensity Objects (%),[9],4%
same,Population Membrane Permeable-Phenotype (%),[9],4%
same,Population Mitochondria Different-Phenotype (%),[9],2%
same,Population Mitotic Cells (%),[9],0%
same,Population Normal (%),[9],95%
same,Population Pyknosed Nuclei (%),[9],10%
same,Population Tubulin-Different-Phenotype (%),[9],2%
same,Total Cell Count,[9],271
same,Population Apoptotic (%),[10],83%
same,Population Fragmented Nuclei (%),[10],15%
same,Population Healthy Nuclei (%),[10],70%
same,Population Hoechst High Intensity Objects (%),[10],3%
same,Population Mitochondria Different-Phenotype (%),[10],4%
same,Population Mitotic Cells (%),[10],16%
same,Population Normal (%),[10],96%
same,Population Pyknosed Nuclei (%),[10],14%
same,Population Tubulin-Different-Phenotype (%),[10],4%
same,Total Cell Count,[10],216
same,Population Apoptotic (%),[11],86%
same,Population Fragmented Nuclei (%),[11],16%
same,Population Healthy Nuclei (%),[11],73%
same,Population Hoechst High Intensity Objects (%),[11],2%
same,Population Membrane Permeable-Phenotype (%),[11],6%
same,Population Mitochondria Different-Phenotype (%),[11],1%
same,Population Mitotic Cells (%),[11],13%
same,Population Normal (%),[11],97%
same,Population Pyknosed Nuclei (%),[11],10%
same,Population Tubulin-Different-Phenotype (%),[11],2%
same,Total Cell Count,[11],436
same,Population Apoptotic (%),[12],100%
same,Population Fragmented Nuclei (%),[12],12%
same,Population Healthy Nuclei (%),[12],75%
same,Population Hoechst High Intensity Objects (%),[12],1%
same,Population Mitotic Cells (%),[12],0%
same,Population Normal (%),[12],98%
same,Population Pyknosed Nuclei (%),[12],11%
same,Population Tubulin-Different-Phenotype (%),[12],6%
same,Total Cell Count,[12],220
